UBC13 polyUb: blocks human UBC13 polyubiquitin chain formation. P61088. 330,000 tested, 0.47% active. TR-FRET. inhibition, % at 20 µM; in the data active = inhibition above about 45%, passing the limit was not always enough
Target sequence (P61088 whole entry, looked up): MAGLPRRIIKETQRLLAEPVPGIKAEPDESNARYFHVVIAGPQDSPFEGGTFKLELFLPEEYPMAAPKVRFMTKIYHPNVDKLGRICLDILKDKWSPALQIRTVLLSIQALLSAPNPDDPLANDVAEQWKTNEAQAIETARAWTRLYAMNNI
ZTA counter: ZTA (EBV) inhibition in EBNA-1 counter-screen; 320,000 tested, 0.15% active; P03206; ZTA-DNA binding, fluorescence polarization; AID 2234; inhibition, % at 11 µM; in the data active = inhibition above about 33%
Target sequence (P03206 whole entry, looked up): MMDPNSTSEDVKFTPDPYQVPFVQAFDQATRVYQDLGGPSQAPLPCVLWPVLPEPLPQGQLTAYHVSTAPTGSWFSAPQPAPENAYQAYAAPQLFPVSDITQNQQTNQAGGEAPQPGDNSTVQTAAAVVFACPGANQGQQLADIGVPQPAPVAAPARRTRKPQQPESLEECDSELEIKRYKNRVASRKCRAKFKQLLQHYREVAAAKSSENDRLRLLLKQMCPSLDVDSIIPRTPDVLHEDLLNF
PfG6PD inh: PfG6PD (Plasmodium falciparum) enzyme inhibition | PfGluPho enzyme, NADPH resazurin-diaphorase fluorescence | inhibition, % at 20 µM | 350,000 tested, 0.78% active | AID 504690;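 active = inhibition reaching at least a set limit at 20 µM in the primary screen, cut at about 59% in these data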;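 also: 0% = DMSO wells with substrate and 100% = DMSO wells lacking glucose-6-phosphate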
EBNA-1 inhibitor: blocks EBNA-1 binding to DNA; EBNA-1 DNA binding, fluorescence polarization; inhibition, % at 14.8 µM; 300,000 tested, 0.34% active; AID 1950; in the data active = inhibition above about 28%
M18AAP inhibitor: PfM18AAP enzyme inhibition | recombinant PfM18AAP, H-Glu-NHMec fluorogenic cleavage | inhibition, % at 7.35 µM | 290,000 tested, 1.2% active | AID 1822;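 active = inhibition above the campaign mean inhibition over all tested compounds plus 3 SD, cut at about 28% in these data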;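 also: 0% = plate median of test compound wells and 100% = 2 mM ZnCl2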
Apaf1 inhib: blocks human Apaf-1 apoptosome activity | 330,000 tested, 0.71% active | reconstituted apoptosome caspase-3 activity, DEVD-Rh110 fluorescence | inhibition, % at 20 µM; active = inhibition of at least 40% at 20 µM;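 also: plate controls were DMSO wells for no effect and DEVD-CHO caspase inhibitor wells for full effect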
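Material: reconstituted apoptosome with Apaf-1, cytochrome c, caspase-9, procaspase-3, dATP; medium: pH 7.5 Hepes buffer with CHAPS, BSA, DTT; also added: cytochrome c and DEVD-Rh110 substrate; timing: 30 min plus 50 min, RT; signal: Rh110 fluorescence intensity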
PfG6PD confirm: confirmation of Plasmodium falciparum G6PD inhibitors | inhibition, % at 20 µM | 2,400 tested, 34% active | AID 504753 | shares compounds with PfG6PD inh | recombinant PfGluPho, NADPH-diaphorase-resazurin fluorescence;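 active = inhibition of at least 50% at 20 µM in any single replicate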;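 also: 0% = DMSO with substrate and 100% = DMSO lacking glucose-6-phosphate substrate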
Diaphorase 10uM: counter-screen for P. falciparum G6PD inhibitors: diaphorase inhibitors, oxidizers; 820 tested, 39% active; diaphorase-coupled resazurin reduction, fluorescence, NADPH 10 uM; inhibition, % at 20 µM; shares compounds with PfG6PD inh; AID 504862;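 active = average inhibition reaching 50% or more with the compound at 20 µM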;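 also: resorufin red fluorescence formed as diaphorase reduces resazurin using NADPH; 0% = DMSO with enzyme and 100% = DMSO without enzyme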
Diaph ctr 30uM: diaphorase inhibition or oxidation at 30 uM NADPH; Diaphorase/resazurin coupled assay, resorufin fluorescence; inhibition, % at 20 µM; shares compounds with PfG6PD inh; 820 tested, 29% active;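 active = inhibition averaging 50% or more, tested at 20 µM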;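 also: 0% = DMSO with enzyme and 100% = DMSO wells lacking diaphorase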
* = called active by the depositor; i = inactive; / = not tested or not shown. Shown are actives, neighbours in structure and some others; about 2.9% of the full set was active somewhere.

SMILES	UBC13 polyUb	ZTA counter	PfG6PD inh	EBNA-1 inhibitor	M18AAP inhibitor	Apaf1 inhib	PfG6PD confirm	others
O=C(O)COCC(=O)Nc1ccc(-n2nc(C(F)(F)F)cc2-c2cccs2)cc1	7	-7	-16	-2	-6	-9	/
COc1ccccc1-n1c(=S)[nH]c2c(sc(=S)n2-c2ccccc2C)c1=O	10	2	72*	-4	-6	-7	23
O=C1[C@@H]2Cc3c([nH]c4ccccc34)C(c3cccc(Br)c3)N2C(=O)CN1C1CCN(Cc2ccccc2)CC1 (stereo partly specified)	10	-9	14	15	-2	25	/
Cc1ccc(/C=C2\SC(=S)N(C3CCS(=O)(=O)C3)C2=O)o1 (stereo unspecified)	-30	-8	20	6	26	6	/
COc1ccc(/C=C/c2nc3ccccc3n2Cc2ccccc2OC)cc1	12	-2	76*	6	1	-4	22
O=S(=O)(Cc1ccccc1)N(O)c1ccccc1	-42	-4	86*	-4	13	9	84*	Diaphorase 10uM=74*;Diaph ctr 30uM=53*
O=[N+]([O-])c1ccc(Sc2cccc3cccnc23)cc1	0	13	114*	-5	-5	-1	83*	Diaphorase 10uM=77*;Diaph ctr 30uM=72*
COc1ccc(N2C(=O)NC(NS(=O)(=O)c3ccccc3)(C(F)(F)F)C2=O)cc1 (stereo unspecified)	-3	-7	-12	20	3	2	/
COC(=O)c1cc(OC)c(OC)cc1NC(=O)c1ccccc1C	10	-9	0	1	-14	-10	/
Cc1cccc(NC(=O)c2ccco2)c1C	-4	-15	-13	-10	-3	-12	/
CC1=NOC(=O)/C1=C\c1ccc(-c2ccc(Cl)cc2Cl)o1	-2	/	70*	/	15	15	-26
CC(=O)N/C(=C\c1ccc(C)cc1)C(=O)O	6	-16	-3	5	3	-6	/
Cc1c(/C=C/C(=O)c2ccc(Cl)s2)cnn1C	7	-2	60*	-10	6	7	52*	Diaphorase 10uM=63*;Diaph ctr 30uM=39
CSc1ncccc1C(=O)NCC(=O)Nc1ccc(F)c(F)c1	3	-3	-3	7	2	8	/
CC(=O)c1cc(-c2ccccc2)n(CCC(=O)NC2CCCC2)c1C	-2	1	7	6	3	-21	/
O=[N+]([O-])c1ccc(Nc2ccccc2)c2nonc12	i	9	-13	9	-7	12	/
CCc1ccc(NC(=O)c2c(Cl)nc(C)c(Cl)c2C)cc1	8	-15	84*	7	4	-9	47
COc1cccc(N2[C@@H](CC(=O)O)c3cc(C(F)(F)F)ccc3S2(=O)=O)c1	-15	12	72*	9	/	5	26
CN1CCN(C(=O)Nc2cccc3ccccc23)CC1	8	-9	10	-2	3	-17	/
Cc1ccccc1NC(=O)Cc1nc(COC(=O)C(NC(=O)c2ccccc2C)C(C)C)cs1 (stereo unspecified)	9	-7	2	/	/	2	/
CCOC(=O)N1CCN(C(=O)CCCCn2c(=S)[nH]c3ccsc3c2=O)CC1	32	-15	16	-4	4	0	/
CCOCCCNC(=O)/C(C#N)=C/c1ccc([N+](=O)[O-])o1	-28	1	84*	-3	-6	3	74*	Diaphorase 10uM=63*;Diaph ctr 30uM=71*
O=C(Nc1ccc(N2CCOCC2)cc1)c1ccc2ncsc2c1	-12	/	66*	/	/	4	22
CCOC(=O)Cc1csc(SCC(=O)Nc2oc(C)c3c(C)n[nH]c(=O)c23)n1	-5	-7	-5	/	/	1	/
COc1ccc(/C=N/Nc2nncn2N)cc1Br	-40	5	79*	-6	28*	27	40
SMILES	UBC13 polyUb	ZTA counter	PfG6PD inh	EBNA-1 inhibitor	M18AAP inhibitor	Apaf1 inhib	PfG6PD confirm	others
COc1ccc(OC)c(NC(=O)c2csc(Cl)c2OC)c1	16	-4	-2	-15	9	14	/
c1ccc(-c2nnnn2-c2ccccc2)cc1	0	/	4	/	-7	-7	/
CCOc1ccc(N(CC(=O)N/N=C/c2cc([N+](=O)[O-])ccc2Cl)S(C)(=O)=O)cc1	-4	1	87*	-7	-8	20	60*	Diaphorase 10uM=72*;Diaph ctr 30uM=46
Cc1ccc(/C=c2/sc3n(c2=O)CCCN=3)o1	-7	-16	17	-9	25	4	/
Cc1cc(C)cc(NC(=O)Cn2nnc3ccccc3c2=O)c1	1	-4	-16	-2	5	-4	/
O=C(Nc1ccc2nc(-c3ccc(Br)o3)[nH]c2c1)c1cccs1	-16	9	86*	9	-6	17	16
CCOC(=O)Cc1cc(=O)n2[nH]c(-c3ccccc3)cc2n1	4	-6	18	-1	-2	-6	/
O=c1[nH]c(=O)c2[nH]c(=S)[nH]c2[nH]1	/	/	66*	/	/	/	28
CN(C)c1ccc(S(=O)(=O)NCC(=O)N2CCN(c3ccccc3)CC2)cc1[N+](=O)[O-]	-13	-15	-7	-4	/	8	/
NC(=O)COC(=O)[C@H](Cc1c[nH]c2ccccc12)NC(=O)c1ccc(F)cc1	-3	12	7	1	-4	1	/
CCN1CCN(C(=S)c2ccc(O)cc2)CC1	6	7	70*	-1	47*	-17	53*	Diaphorase 10uM=-12;Diaph ctr 30uM=-4
Cc1ccc(Nc2nc(-c3ccc(S(=O)(=O)N4CCOCC4)cc3)cs2)cc1	1	15	59	22	26	-13	42
COc1cccc(C(=O)N2CCN(c3ccc(N4CCOCC4)nn3)CC2)c1	6	-18	-13	-3	/	18	/
S=C(NCCc1ccccn1)Nc1ccc(Cl)cc1Cl	2	-5	6	4	-5	2	/
CCc1cc(-c2n[nH]c(C)c2-c2nc(C)cs2)c(O)cc1OC	32	8	69*	-18	7	18	41
O=[N+]([O-])c1ccc(C[n+]2cc(-c3ccccc3)n3c2CCCCC3)cc1	1	7	-5	-15	-3	-1	/
c1ccc(C[C@H]2CNCCN2CC2CCCCC2)cc1	18	-10	2	15	/	-1	/
O=C(/C=C/c1ccccc1)NC1CCCc2ccccc21 (stereo unspecified)	-16	-1	/	0	1	13	/
CN(C)c1ccc(C(=S)NCc2ccco2)cc1	-11	-14	63*	3	5	-20	3
